Columns and labels:
[1] = Oral bioavailability in rhesus monkey at 20 mg/kg; format: ADME, organism-based, Macaca mulatta; settings: in vivo
Method in brief: (§1)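 Single oral gavage at 50 (mouse, rat), 5 (dog) or 20 (monkey) mg/kg; rodents and monkeys received suspensions in 0.5% methylcellulose/0.1% Tween 80, dogs gelatin capsules. Serial blood taken 0–24 h into K3EDTA, plasma stored at −70 °C. Parameters estimated by noncompartmental analysis, n = 3 per species (mouse values from mean concentration–time data, 3 mice per time point).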

[2] = Antiproliferative activity against human SET2 cells expressing JAK2 V617F mutan; format: functional, cell-based; settings: SET-2
[3] = target: Cyclin-dependent kinase 2 (Homo sapiens, UniProt P24941); experiment: Inhibition of recombinant CDK2 using RbING as substrate after 2 hrs by luminometric assay
[4] = target: Tyrosine-protein kinase JAK1 (Homo sapiens, UniProt P23458); experiment: Inhibition of recombinant JAK1 using poly(Glu,Ala,Tyr) as substrate after 2 hrs by luminometric assay
Sequence of Tyrosine-protein kinase JAK1 (P23458 whole entry): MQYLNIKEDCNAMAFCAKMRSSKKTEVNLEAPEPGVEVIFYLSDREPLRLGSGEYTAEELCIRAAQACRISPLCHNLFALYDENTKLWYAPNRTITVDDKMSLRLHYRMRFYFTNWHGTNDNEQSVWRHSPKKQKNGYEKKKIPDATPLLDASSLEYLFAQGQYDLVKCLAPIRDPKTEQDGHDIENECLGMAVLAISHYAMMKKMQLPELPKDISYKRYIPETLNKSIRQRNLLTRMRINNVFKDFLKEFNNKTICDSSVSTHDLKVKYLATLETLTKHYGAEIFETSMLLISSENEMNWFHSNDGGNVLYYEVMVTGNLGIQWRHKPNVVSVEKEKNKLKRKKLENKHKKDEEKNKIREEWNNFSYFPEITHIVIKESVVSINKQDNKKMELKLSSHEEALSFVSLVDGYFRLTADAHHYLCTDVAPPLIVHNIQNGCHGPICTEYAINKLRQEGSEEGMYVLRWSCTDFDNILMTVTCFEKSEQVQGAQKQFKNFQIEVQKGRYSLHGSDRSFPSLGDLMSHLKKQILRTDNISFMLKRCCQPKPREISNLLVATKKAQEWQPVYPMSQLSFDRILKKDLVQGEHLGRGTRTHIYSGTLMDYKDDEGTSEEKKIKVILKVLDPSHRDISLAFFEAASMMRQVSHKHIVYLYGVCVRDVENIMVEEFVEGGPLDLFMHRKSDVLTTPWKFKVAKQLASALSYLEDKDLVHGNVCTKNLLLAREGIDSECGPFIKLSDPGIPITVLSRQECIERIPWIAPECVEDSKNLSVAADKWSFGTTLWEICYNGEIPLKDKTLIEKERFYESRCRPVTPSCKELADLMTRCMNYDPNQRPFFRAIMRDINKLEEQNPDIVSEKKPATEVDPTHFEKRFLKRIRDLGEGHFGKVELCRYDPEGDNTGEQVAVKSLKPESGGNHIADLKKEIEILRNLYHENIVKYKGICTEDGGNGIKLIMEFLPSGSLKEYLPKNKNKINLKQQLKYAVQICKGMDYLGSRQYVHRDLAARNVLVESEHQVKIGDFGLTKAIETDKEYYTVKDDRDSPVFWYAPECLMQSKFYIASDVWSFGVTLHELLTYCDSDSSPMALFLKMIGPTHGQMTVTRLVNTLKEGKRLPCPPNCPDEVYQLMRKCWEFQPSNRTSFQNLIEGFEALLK

[5] = target: Non-receptor tyrosine-protein kinase TYK2 (Homo sapiens, UniProt P29597); experiment: Inhibition of TYK2
Sequence of Non-receptor tyrosine-protein kinase TYK2 (P29597 whole entry): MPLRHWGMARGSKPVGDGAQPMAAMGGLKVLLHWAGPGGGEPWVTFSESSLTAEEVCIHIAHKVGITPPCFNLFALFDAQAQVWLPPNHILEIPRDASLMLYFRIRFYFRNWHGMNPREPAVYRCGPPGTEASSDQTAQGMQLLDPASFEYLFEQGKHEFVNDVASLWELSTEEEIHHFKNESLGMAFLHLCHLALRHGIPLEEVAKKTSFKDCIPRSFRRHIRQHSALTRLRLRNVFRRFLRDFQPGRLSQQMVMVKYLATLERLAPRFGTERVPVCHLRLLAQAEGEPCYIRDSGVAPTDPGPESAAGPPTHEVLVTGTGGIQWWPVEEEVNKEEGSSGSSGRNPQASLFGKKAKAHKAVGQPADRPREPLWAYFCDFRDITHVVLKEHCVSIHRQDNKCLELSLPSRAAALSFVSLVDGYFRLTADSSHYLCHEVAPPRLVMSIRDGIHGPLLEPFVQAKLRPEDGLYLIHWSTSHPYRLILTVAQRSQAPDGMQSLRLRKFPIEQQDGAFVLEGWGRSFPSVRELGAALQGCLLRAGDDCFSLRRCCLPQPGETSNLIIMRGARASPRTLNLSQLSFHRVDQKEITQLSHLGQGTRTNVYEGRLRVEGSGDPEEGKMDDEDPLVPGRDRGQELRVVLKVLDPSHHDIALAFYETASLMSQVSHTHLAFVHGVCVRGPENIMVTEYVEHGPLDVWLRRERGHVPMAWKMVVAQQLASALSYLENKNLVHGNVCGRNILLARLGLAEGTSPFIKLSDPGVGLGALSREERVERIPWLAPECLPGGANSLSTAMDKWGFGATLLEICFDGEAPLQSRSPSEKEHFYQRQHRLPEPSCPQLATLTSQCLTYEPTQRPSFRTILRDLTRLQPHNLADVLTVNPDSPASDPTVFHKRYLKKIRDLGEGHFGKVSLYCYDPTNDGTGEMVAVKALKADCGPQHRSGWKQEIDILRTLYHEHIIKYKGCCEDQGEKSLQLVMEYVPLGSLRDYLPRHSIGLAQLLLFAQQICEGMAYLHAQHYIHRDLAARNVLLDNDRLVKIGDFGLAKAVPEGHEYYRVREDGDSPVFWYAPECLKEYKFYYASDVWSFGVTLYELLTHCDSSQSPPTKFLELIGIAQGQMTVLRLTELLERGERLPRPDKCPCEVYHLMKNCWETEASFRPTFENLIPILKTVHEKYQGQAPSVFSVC

[6] = Kinetic solubility in PBS buffer at pH 7; format: physicochemical; settings: read-out: Kinetic_solubility
Cytochrome P450 3A4 = Cytochrome P450 3A4 (Homo sapiens, UniProt P08684); experiment: Inhibition of CYP3A4 in human liver microsomes using testosterone as substrate by LC-MS/MS analysis; format: ADME, Microsome
[7] = Half life in mouse liver microsomes; format: ADME, Microsome
[8] = target: Voltage-gated inwardly rectifying potassium channel KCNH2 (Homo sapiens, UniProt Q12809); experiment: Displacement of dofetilide from human ERG
hERG = hERG (Homo sapiens, UniProt Q12809); experiment: Displacement of dofetilide from human ERG at 10 uM; settings: probe dofetilide
[9] = Apparent permeability from apical to basal side of human Caco2 cells at 10 uM after 120 mins by LC-MS/MS analysis; format: ADME, cell-based; settings: Caco-2
Method in brief: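 Caco-2 monolayers (passage 40–60) seeded at 1 × 10⁵ cells/cm² and used on day 20; 10 μM compound (1% DMSO final) in HBSS pH 7.4 with 25 mM HEPES and 4.45 mM glucose, 120 min at 37 °C, 5% CO2. Both directions run in duplicate, quantified by LC-MS/MS; lucifer yellow checks monolayer integrity.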

[10] = Half life in mouse liver microsomes at 5 uM; format: ADME, Microsome
Method in brief: (§2)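 Compound at 5 μM with human, mouse or dog microsomes at 0.87 mg/mL, or rat and monkey microsomes at 1 mg/mL, in 50 mM potassium phosphate pH 7.4 with NADPH regenerating system at 37 °C.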

[11] = Half life in rat liver microsomes at 5 uM; format: ADME, Microsome; method in brief: as §2
[12] = Half life in dog liver microsomes at 5 uM; format: ADME, Canis lupus familiaris, Microsome; method in brief: as §2
[13] = Half life in rhesus monkey live microsomes at 5 uM; format: ADME, Macaca mulatta; settings: liver microsomes; method in brief: as §2
Cytochrome P450 1A2 [14] = target: T1, Cytochrome P450 1A2 (Homo sapiens, UniProt P05177); experiment: Inhibition of CYP1A2 in human liver microsomes using phenacetin as substrate by LC-MS/MS analysis; format: ADME, Microsome
T1 sequence (P05177 whole entry): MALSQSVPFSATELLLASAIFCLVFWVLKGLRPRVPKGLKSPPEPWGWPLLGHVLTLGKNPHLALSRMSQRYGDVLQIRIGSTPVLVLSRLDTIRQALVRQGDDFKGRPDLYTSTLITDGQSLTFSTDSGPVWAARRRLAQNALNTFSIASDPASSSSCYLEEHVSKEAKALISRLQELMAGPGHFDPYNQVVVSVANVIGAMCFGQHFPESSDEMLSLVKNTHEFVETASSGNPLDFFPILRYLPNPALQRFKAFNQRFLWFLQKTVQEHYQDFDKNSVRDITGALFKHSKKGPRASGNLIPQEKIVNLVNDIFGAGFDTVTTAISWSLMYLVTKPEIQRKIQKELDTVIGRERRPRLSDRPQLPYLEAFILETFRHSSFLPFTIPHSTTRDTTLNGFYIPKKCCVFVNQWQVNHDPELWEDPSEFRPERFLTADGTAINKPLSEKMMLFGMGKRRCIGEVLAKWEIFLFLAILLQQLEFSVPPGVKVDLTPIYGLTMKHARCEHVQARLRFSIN

Cytochrome P450 2C9 = Cytochrome P450 2C9 (Homo sapiens, UniProt P11712); experiment: Inhibition of CYP2C9 in human liver microsomes using diclofenac as substrate by LC-MS/MS analysis; format: ADME, Microsome
Sequence of Cytochrome P450 2C9 (P11712 whole entry): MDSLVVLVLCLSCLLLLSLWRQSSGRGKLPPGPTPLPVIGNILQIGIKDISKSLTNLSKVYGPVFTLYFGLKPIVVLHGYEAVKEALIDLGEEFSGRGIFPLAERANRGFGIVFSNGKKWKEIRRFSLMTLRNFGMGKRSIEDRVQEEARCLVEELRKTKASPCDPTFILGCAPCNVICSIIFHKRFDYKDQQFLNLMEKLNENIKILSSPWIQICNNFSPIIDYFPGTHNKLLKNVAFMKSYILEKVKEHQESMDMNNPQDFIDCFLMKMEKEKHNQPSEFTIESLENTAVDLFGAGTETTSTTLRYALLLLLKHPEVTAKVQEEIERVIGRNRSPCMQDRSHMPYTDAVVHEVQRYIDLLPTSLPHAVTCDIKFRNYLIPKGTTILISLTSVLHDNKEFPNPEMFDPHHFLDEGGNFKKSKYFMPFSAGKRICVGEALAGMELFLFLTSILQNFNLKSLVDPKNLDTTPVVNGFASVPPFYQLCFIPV

Cytochrome P450 2C19 = Cytochrome P450 2C19 (Homo sapiens, UniProt P33261); experiment: Inhibition of CYP2C19 in human liver microsomes using omeprazole as substrate by LC-MS/MS analysis; format: ADME, Microsome
Sequence of Cytochrome P450 2C19 (P33261 whole entry): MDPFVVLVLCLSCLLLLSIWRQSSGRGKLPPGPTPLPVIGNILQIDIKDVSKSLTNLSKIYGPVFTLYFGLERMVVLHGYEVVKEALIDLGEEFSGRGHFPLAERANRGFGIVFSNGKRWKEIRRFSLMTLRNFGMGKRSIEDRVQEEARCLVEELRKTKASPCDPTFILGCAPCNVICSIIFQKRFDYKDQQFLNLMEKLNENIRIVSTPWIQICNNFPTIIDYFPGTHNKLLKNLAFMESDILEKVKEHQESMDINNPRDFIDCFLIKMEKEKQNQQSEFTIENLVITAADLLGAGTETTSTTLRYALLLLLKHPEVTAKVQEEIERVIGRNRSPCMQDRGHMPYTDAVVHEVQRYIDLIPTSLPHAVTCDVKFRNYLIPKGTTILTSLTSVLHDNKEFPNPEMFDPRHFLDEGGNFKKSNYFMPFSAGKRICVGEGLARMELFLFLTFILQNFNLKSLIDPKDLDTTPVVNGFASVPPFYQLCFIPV

Cytochrome P450 1A2 [15] = target: T1, Cytochrome P450 1A2; experiment: Induction of CYP1A2 in human liver microsomes; format: ADME, Microsome
[16] = Plasma protein binding in human at 1000 ng/mL by equilibrium dialysis; format: ADME, cell-free; settings: read-out: PPB
Method in brief: (§3)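 Equilibrium dialysis of plasma (mouse, rat, dog, monkey, human) spiked to 1000 ng/mL final against PBS, 4 h at 37 °C; buffer side extracted with MTBE in triplicate and analyzed by LC-MS/MS.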

[17] = Plasma protein binding in rat at 1000 ng/mL by equilibrium dialysis; format: ADME, cell-free; settings: read-out: PPB (converted); method in brief: as §3
[18] = target: Cyclin-dependent kinase 9 (Homo sapiens, UniProt P50750); experiment: Inhibition of CDK9
Sequence of Cyclin-dependent kinase 9 (P50750 whole entry): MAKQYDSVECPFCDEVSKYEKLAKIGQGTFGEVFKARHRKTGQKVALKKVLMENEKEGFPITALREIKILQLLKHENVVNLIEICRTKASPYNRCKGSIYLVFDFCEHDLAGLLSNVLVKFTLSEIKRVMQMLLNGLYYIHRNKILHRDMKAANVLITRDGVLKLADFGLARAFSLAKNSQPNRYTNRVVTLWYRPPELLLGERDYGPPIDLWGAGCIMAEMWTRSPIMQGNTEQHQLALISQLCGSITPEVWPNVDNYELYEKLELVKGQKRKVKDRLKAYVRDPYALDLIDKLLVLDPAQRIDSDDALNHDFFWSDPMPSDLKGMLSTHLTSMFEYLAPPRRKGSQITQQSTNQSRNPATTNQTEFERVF

[19] = target: Macrophage colony-stimulating factor 1 receptor (Homo sapiens, UniProt P07333); experiment: Inhibition of c-fms
Sequence of Macrophage colony-stimulating factor 1 receptor (P07333 whole entry): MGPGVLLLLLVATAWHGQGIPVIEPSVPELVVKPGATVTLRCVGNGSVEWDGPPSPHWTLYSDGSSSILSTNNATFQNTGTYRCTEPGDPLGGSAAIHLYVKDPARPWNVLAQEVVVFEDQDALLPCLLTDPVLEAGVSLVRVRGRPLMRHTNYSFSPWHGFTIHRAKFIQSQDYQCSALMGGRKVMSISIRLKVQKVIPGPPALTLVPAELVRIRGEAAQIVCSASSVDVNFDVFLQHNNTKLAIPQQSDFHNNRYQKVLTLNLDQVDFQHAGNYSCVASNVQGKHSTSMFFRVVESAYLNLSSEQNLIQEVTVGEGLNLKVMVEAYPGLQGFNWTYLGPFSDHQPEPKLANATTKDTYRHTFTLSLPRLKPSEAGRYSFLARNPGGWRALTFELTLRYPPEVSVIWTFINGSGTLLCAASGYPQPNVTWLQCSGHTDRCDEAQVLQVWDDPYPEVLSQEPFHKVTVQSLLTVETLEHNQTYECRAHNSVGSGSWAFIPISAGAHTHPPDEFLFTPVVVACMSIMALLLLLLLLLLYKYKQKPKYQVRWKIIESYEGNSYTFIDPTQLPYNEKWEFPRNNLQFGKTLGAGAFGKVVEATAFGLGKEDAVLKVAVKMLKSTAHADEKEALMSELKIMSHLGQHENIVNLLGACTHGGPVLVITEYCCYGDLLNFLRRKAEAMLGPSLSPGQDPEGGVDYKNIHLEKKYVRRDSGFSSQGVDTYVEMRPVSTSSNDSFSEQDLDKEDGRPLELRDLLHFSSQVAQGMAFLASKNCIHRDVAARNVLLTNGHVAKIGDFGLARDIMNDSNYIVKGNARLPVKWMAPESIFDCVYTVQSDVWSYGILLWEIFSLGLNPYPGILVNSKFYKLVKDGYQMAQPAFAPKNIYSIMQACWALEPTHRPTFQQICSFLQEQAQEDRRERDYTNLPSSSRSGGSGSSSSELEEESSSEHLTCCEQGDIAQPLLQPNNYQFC

[20] = Tmax in BALB/c nude mouse at 50 mg/kg, po; format: ADME, organism-based; parameters: dose 50 mg/kg, route oral; settings: in vivo
Method in brief: (§4)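 Single oral dose by gavage as suspension in 0.5% methylcellulose/0.1% Tween 80 (mouse, rat, monkey) or in gelatin capsules (dog). Serial blood samples taken from 0 to 24 h into K3EDTA tubes; plasma stored at −70 °C until analysis. Parameters derived by noncompartmental methods. Rat, dog and monkey n = 3; mouse values estimated from mean concentration-time data, n = 3 mice per time point.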

[21] = AUC (0 to infinity) in BALB/c nude mouse at 50 mg/kg, po; format: ADME, organism-based; parameters: time infinity, dose 50 mg/kg, route oral; settings: plasma; method in brief: as §1
[22] = Oral bioavailability in BALB/c nude mouse at 50 mg/kg; format: ADME, organism-based; settings: in vivo; method in brief: as §1
[23] = Cmax in Wistar rat at 50 mg/kg, po; format: ADME, organism-based; parameters: dose 50 mg/kg, route oral; settings: in vivo; method in brief: as §1
[24] = Tmax in Wistar rat at 50 mg/kg, po; format: ADME, organism-based; parameters: dose 50 mg/kg, route oral; settings: in vivo; method in brief: as §4
[25] = Oral bioavailability in Wistar rat at 50 mg/kg; format: ADME, organism-based; settings: in vivo; method in brief: as §1
[26] = Cmax in beagle dog at 5 mg/kg, po; format: ADME, organism-based, Canis lupus familiaris; parameters: dose 5 mg/kg, route oral; settings: in vivo; method in brief: as §1
[27] = Tmax in beagle dog at 5 mg/kg, po; format: ADME, organism-based, Canis lupus familiaris; parameters: dose 5 mg/kg, route oral; settings: in vivo; method in brief: as §4
[28] = AUC (0 to infinity) in beagle dog at 5 mg/kg, po; format: ADME, organism-based, Canis lupus familiaris; parameters: time infinity, dose 5 mg/kg, route oral; settings: plasma; method in brief: as §1
[29] = Oral bioavailability in beagle dog at 5 mg/kg; format: ADME, organism-based, Canis lupus familiaris; settings: in vivo; method in brief: as §1
[30] = Tmax in rhesus monkey at 20 mg/kg, po; format: ADME, organism-based, Macaca mulatta; parameters: dose 20 mg/kg, route oral; settings: in vivo; method in brief: as §4
[31] = Terminal half life in rhesus monkey at 20 mg/kg, po; format: ADME, organism-based, Macaca mulatta; parameters: dose 20 mg/kg, route oral; settings: in vivo, read-out: beta t1/2 (converted); method in brief: as §4

C1=C2COC/C=C/COCc3cc(ccc3OCCN3CCCC3)Nc3nccc(n3)C(=C1)O2 (mixture of isomers) [CT-1578]
bioavailability [1]: 32% | IC50 [2]: 246 nM | IC50 [3]: 7000 nM | IC50 [4]: 2700 nM | IC50 [5]: 230 nM | solubility kinetic [6]: > 250 µg/mL | IC50 (Cytochrome P450 3A4): > 10000 nM | half-life [7]: 0.45 h | IC50 [8]: > 10000 nM | inhibition at 10 µM (hERG): 14% | Papp A→B at 2 h, 10 µM [9]: 24.8 ×10⁻⁶ cm/s | half-life at 5 µM [10]: > 1 h | half-life at 5 µM [11]: > 1 h | half-life at 5 µM [12]: > 1 h | half-life at 5 µM [13]: 0.383 h | IC50 (Cytochrome P450 1A2 [14]): > 10000 nM | IC50 (Cytochrome P450 2C9): > 10000 nM | IC50 (Cytochrome P450 2C19): 1400 nM | Activity (Cytochrome P450 1A2 [15]): Not Active | fraction unbound at 1000 ng/mL [16]: 0.01 | fraction unbound at 1000 ng/mL [17]: 0.127 | IC50 [18]: 36 nM | IC50 [19]: 69 nM | Tmax [20]: 0.5 h | AUC(0-inf) [21]: 2020 ng·h/mL | bioavailability [22]: 34% | Cmax [23]: 231 ng/mL | Tmax [24]: 2.3 h | bioavailability [25]: 6% | Cmax [26]: 27 ng/mL | Tmax [27]: 3 h | AUC(0-inf) [28]: 96 ng·h/mL | bioavailability [29]: 6% | Tmax [30]: 2 h | half-life [31]: 1.1 h

Reference: ChEMBL document CHEMBL2034857, “Discovery of the macrocycle (9E)-15-(2-(pyrrolidin-1-yl)ethoxy)-7,12,25-trioxa-19,21,24-triaza-tetracyclo[18.3.1.1(2,5).1(14,18)]hexacosa-1(24),2,4,9,14(26),15,17,20,22-nonaene (SB1578), a potent inhibitor of janus kinase 2/fms-like tyrosine kinase-3 (JAK2/FLT3) for the treatment of rheumatoid …” (J Med Chem, 2012)
